The source made the active and inactive calls. No cut-off for these calls is given here.
Key:
Plasmodium berghei [1] = assay: Antimalarial activity against Plasmodium berghei infected in mouse assessed as change in mean survival time at 20 mg/kg, sc by Rane test; type: functional; details: route subcutaneous
Summary of the method: (§1)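 Mice were infected with P. berghei 3 days before drug. The compound was usually given subcutaneously in sesame or peanut oil at 20 to 640 mg/kg. Activity was read as the extension of mean survival time (ΔMST, days) of treated mice over infected controls.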

Plasmodium berghei [2] = assay: Antimalarial activity against Plasmodium berghei infected in mouse assessed as change in mean survival time at 40 mg/kg, sc by Rane test; type: functional; details: route subcutaneous; summary of the method: as §1
Plasmodium berghei [3] = assay: Antimalarial activity against Plasmodium berghei infected in mouse assessed as change in mean survival time at 80 mg/kg, sc by Rane test; type: functional; details: route subcutaneous; summary of the method: as §1
Plasmodium berghei [4] = assay: Antimalarial activity against Plasmodium berghei infected in mouse assessed as change in mean survival time at 160 mg/kg, sc by Rane test; type: functional; details: route subcutaneous; summary of the method: as §1
Plasmodium berghei [5] = assay: Antimalarial activity against Plasmodium berghei infected in mouse assessed as change in mean survival time at 320 mg/kg, sc by Rane test; type: functional; details: route subcutaneous; summary of the method: as §1
Plasmodium berghei [6] = assay: Antimalarial activity against Plasmodium berghei infected in mouse assessed as change in mean survival time at 640 mg/kg, sc by Rane test; type: functional; details: route subcutaneous; summary of the method: as §1
Plasmodium berghei [7] = assay: Antimalarial activity against Plasmodium berghei infected in mouse assessed as disease cure at 320 mg/kg, sc by Rane test; type: functional, organism-based; parameters: dose 320 mg/kg
Plasmodium berghei [8] = assay: Antimalarial activity against Plasmodium berghei infected in mouse assessed as disease cure at 640 mg/kg, sc by Rane test; type: functional, organism-based; parameters: dose 640 mg/kg
Plasmodium cynomolgi [9] = assay: Antimalarial activity against Plasmodium cynomolgi infected in rhesus monkey at 1 mg/kg administered daily for 7 days; type: functional, organism-based; parameters: dose 1 mg/kg
Mus musculus [10] = assay: Toxicity in mouse infected with Plasmodium berghei assessed as animal death at 640 mg/kg, sc; type: organism-based; parameters: dose 640 mg/kg, route subcutaneous; details: in vivo
Plasmodium cynomolgi [11] = assay: Antimalarial activity against Plasmodium cynomolgi infected in rhesus monkey assessed as disease cure at 1 mg/kg administered daily for 7 days; type: functional, organism-based; parameters: dose 1 mg/kg
Summary of the method: (§2)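 Rhesus monkeys infected with P. cynomolgi, dosed once daily for 7 days at each listed mg/kg level. Cures were recorded as the number of monkeys cured over the number treated.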

Plasmodium cynomolgi [12] = assay: Antimalarial activity against Plasmodium cynomolgi infected in rhesus monkey assessed as disease cure at 0.5 mg/kg administered daily for 7 days; type: functional, organism-based; parameters: dose 0.5 mg/kg; summary of the method: as §2
Mus musculus [13] = assay: Toxicity in mouse infected with Plasmodium berghei assessed as animal death at 160 mg/kg, sc; type: organism-based; parameters: dose 160 mg/kg, route subcutaneous; details: in vivo
Mus musculus [14] = assay: Toxicity in mouse infected with Plasmodium berghei assessed as animal death at 320 mg/kg, sc; type: organism-based; parameters: dose 320 mg/kg, route subcutaneous; details: in vivo
Plasmodium cynomolgi [15] = assay: Antimalarial activity against Plasmodium cynomolgi infected in rhesus monkey at 0.25 mg/kg administered daily for 7 days; type: functional, organism-based; parameters: dose 0.25 mg/kg; summary of the method: as §2
Plasmodium berghei [16] = assay: Antimalarial activity against Plasmodium berghei infected in mouse assessed as disease cure at 160 mg/kg, sc by Rane test; type: functional, organism-based; parameters: dose 160 mg/kg
Plasmodium cynomolgi [17] = assay: Antimalarial activity against Plasmodium cynomolgi infected in rhesus monkey at 0.50 mg/kg administered daily for 7 days; type: functional, organism-based; parameters: dose 0.5 mg/kg

COc1cc(NC(C)CCCN)c2nccc(SC)c2c1 (centres undefined) showed an MST (Plasmodium berghei [1]) of 0.1 days, an MST (Plasmodium berghei [2]) of 0.1 days and an MST (Plasmodium berghei [3]) of 1.3 days. For the same compound, the MST (Plasmodium berghei [4]) was 3.5 days, the MST (Plasmodium berghei [5]) was 6.7 days and the MST (Plasmodium berghei [6]) was 8.1 days. The Activity (Plasmodium berghei [7]) was “inactive”, the Activity (Plasmodium berghei [8]) was “inactive” and the Activity (Plasmodium cynomolgi [9]) was “inactive”.
With COc1cc(NC(C)CCCN)c2nccc(C)c2c1 (centres undefined) the MST (Plasmodium berghei [3]) was 5.5 days, the MST (Plasmodium berghei [4]) was 9 days and the MST (Plasmodium berghei [5]) was 10.1 days. For the same compound, the Activity (Plasmodium berghei [8]) was “Active”, the Activity (Mus musculus [10]) was “Toxic” and the Activity (Plasmodium cynomolgi [11]) was “Active”. The Activity (Plasmodium cynomolgi [12]) was “Active”.
With COc1cc(NC(C)CCCN)c2ncccc2c1 (centres undefined) [PRIMAQUINE] the MST (Plasmodium berghei [2]) was 5 days, the MST (Plasmodium berghei [3]) was 9.4 days and the Activity (Mus musculus [13]) was “Toxic”. The Activity (Mus musculus [14]) was “Toxic”, the Activity (Mus musculus [10]) was “Toxic” and the Activity (Plasmodium cynomolgi [15]) was “inactive”. For the same compound, the Activity (Plasmodium cynomolgi [11]) was “Active”.
COc1cc([N+](=O)[O-])c2nccc(Oc3ccc(Cl)cc3)c2c1 gave an MST (Plasmodium berghei [1]) of 3.5 days, an MST (Plasmodium berghei [2]) of 6.1 days and an MST (Plasmodium berghei [3]) of 10.1 days. For the same compound, the Activity (Plasmodium berghei [16]) was “Active”, the Activity (Plasmodium berghei [7]) was “Active” and the Activity (Plasmodium berghei [8]) was “Active”. The Activity (Mus musculus [10]) was “Non-toxic” and the Activity (Plasmodium cynomolgi [9]) was “inactive”.
COc1cc(NCCCN)c2nccc(C)c2c1.Cl was tested, and the MST (Plasmodium berghei [4]) was 3.9 days, the MST (Plasmodium berghei [5]) was 5.5 days and the Activity (Mus musculus [10]) was “Toxic”. For the same compound, the Activity (Plasmodium cynomolgi [15]) was “inactive”.
COc1cc(NC(C)CCCCN)c2nccc(C)c2c1.O=P(O)(O)O (centres undefined) gave an MST (Plasmodium berghei [1]) of 5.8 days, an MST (Plasmodium berghei [2]) of 7 days and an MST (Plasmodium berghei [3]) of 10.4 days. For the same compound, the Activity (Plasmodium berghei [16]) was “Active”, the Activity (Plasmodium berghei [7]) was “Active” and the Activity (Plasmodium berghei [8]) was “Active”. For the same compound, the Activity (Mus musculus [10]) was “Non-toxic”, the Activity (Plasmodium cynomolgi [17]) was “inactive” and the Activity (Plasmodium cynomolgi [11]) was “Active”.

— ChEMBL document CHEMBL3272114, “Antimalarials. 10. Synthesis of 4-substituted primaquine analogues as candidate antimalarials” (J Med Chem, 1977)
